Consider 15 molecules from ChEMBL document CHEMBL1154217, “Antimalarial and cytotoxic depsidones from the fungus Chaetomium brasiliense” (J Nat Prod, 2009).

Values after ≈ are worked out from the molar mass of the structure shown. Active and inactive are the calls of the source. No cut-off for these calls is given here.

Assay [1] concerns Plasmodium falciparum. Kind of assay: Antimalarial activity against multi drug-resistant Plasmodium falciparum K1 assessed as [3H]hypoxanthine uptake after 18 hrs by microculture radioisotope technique. The format is functional, organism-based. In a few lines:
(§1)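 Multidrug-resistant P. falciparum K1 was cultured by the Trager and Jensen method and tested in vitro by microculture radioisotope technique. Growth was read as [³H]-hypoxanthine uptake, and IC50 was taken as the concentration giving 50% reduction in parasite growth. Artemisinin served as the reference standard.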

The subject of assay [2] is Candida albicans. Kind of assay: Antifungal activity against Candida albicans by XTT assay. The format is functional, organism-based. In a few lines: (§2)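 Clinical isolate of Candida albicans tested by an assay modified from the soluble formazan (XTT) method. Viable cells were quantified from XTT formazan absorbance at 450 nm. Amphotericin B served as the reference substance.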

Another assay has as its system NCI-H187. The assay can be described thus: Cytotoxicity against human NCI-H187 cells by SRB assay. Format: functional, cell-based. (The SRB assay estimates cell density from bound dye.)
Assay [3] can be described thus: Cytotoxicity against human KKU100 cells by MTT assay. Format: functional, cell-based. (In general: Formazan colour is commonly taken as a measure of viable cells.)
A short description of assay [4]: Cytotoxicity against human KKU-M139 cells by MTT assay. The format is functional, cell-based.
Assay [5] in a line: Cytotoxicity against human KKU-M156 cells by MTT assay. Format: functional, cell-based.
Assay [6] in a line: Cytotoxicity against human KKU-M213 cells by MTT assay. The format is functional, cell-based.
Assay [7] is described as follows: Cytotoxicity against human KKU-M214 cells by MTT assay. The format is functional, cell-based.
The test system of assay [8] is Mycobacterium tuberculosis. Kind of assay: Antimycobacterial activity against Mycobacterium tuberculosis H37Ra at > 50 ug/mL after 4 days by almar blue assay. Format: functional, organism-based. In a few lines:
(§3)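 M. tuberculosis H37Ra was tested by microplate Alamar Blue assay (MABA), with isoniazid and kanamycin sulfate as reference drugs.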

The subject of assay [9] is KB. The assay can be described thus: Cytotoxicity against human KB cells by SRB assay. Format: functional, cell-based.
For assay [10], the system named is Candida albicans. The assay can be described thus: Antifungal activity against Candida albicans at > 50 ug/mL by XTT assay. The format is functional, organism-based. Put shortly:
as §2

For assay [11], the system named is KB. Kind of assay: Cytotoxicity against human KB cells at > 50 ug/mL by SRB assay. Format: functional, cell-based.
Another assay has as its system BC1. Kind of assay: Cytotoxicity against human BC1 cells at > 50 ug/mL by SRB assay. The format is functional, cell-based.
The test system of assay [12] is Plasmodium falciparum. The assay can be described thus: Antimalarial activity against multi drug-resistant Plasmodium falciparum K1 assessed as [3H]hypoxanthine uptake at > 50 ug/mL after 18 hrs by microculture radioisotope technique. The format is functional, organism-based. Put shortly:
as §1

Assay [13] relates to Mycobacterium tuberculosis. The assay can be described thus: Antimycobacterial activity against Mycobacterium tuberculosis H37Ra after 4 days by almar blue assay. Format: functional. To be noted: 96 h. In a few lines:
as §3

Assay [14] is described as follows: Cytotoxicity against human BC1 cells by SRB assay. Format: functional, cell-based.

Take `COc1c(O)c2c(c(C)c1C(=O)C=C(C)C)Oc1c(C=O)c(O)c(Cl)c(C)c1C(=O)O2` [MOLLICELLIN E]: the half-inhibitory concentration (IC50) with Plasmodium falciparum [1] is 3.2 µg/mL (≈ 7.16 µM); in the assay with Candida albicans [2] it was 39.7 µg/mL (≈ 88.8 µM); with NCI-H187, 1 µg/mL (≈ 2.24 µM); in assay [3] it was 4.83 µg/mL (≈ 10.8 µM); in [4], 5.03 µg/mL (≈ 11.3 µM); in assay [5] it was 5.22 µg/mL (≈ 11.7 µM). The results for the concentration for half-maximal inhibition (IC50) in assay [6] and in assay [7] were 4.44 µg/mL (≈ 9.94 µM) and 7.81 µg/mL (≈ 17.5 µM), respectively. Besides, the outcome in [8] was inactive.
`COc1cc2c(c(C)c1C(=O)C=C(C)C)OC(=O)c1c(C)cc(O)c(C=O)c1O2` [MOLLICELLIN L]: the IC50 with Plasmodium falciparum [1] came out at 3.4 µg/mL (≈ 8.58 µM); with KB [9] it was 33.9 µg/mL (≈ 85.5 µM); with NCI-H187 it was 9.5 µg/mL (≈ 24 µM); in assay [4], 8.55 µg/mL (≈ 21.6 µM); in assay [5] it was 6.04 µg/mL (≈ 15.2 µM); in [6] it was 13.2 µg/mL (≈ 33.3 µM). In assay [7], this molecule returned a half-maximal inhibitory concentration (IC50) of 4.51 µg/mL (≈ 11.4 µM). Besides, the result (in [8]; in the assay on Candida albicans [10]) was inactive.
On to `CC(C)=CCc1c(O)cc2c(c1C)OC(=O)c1c(C)cc(O)c(C=O)c1O2` [MOLLICELLIN H], for which the IC50 in the assay on KB [9] stood at 16.6 µg/mL (≈ 45.1 µM); in the assay with NCI-H187 it was 3.9 µg/mL (≈ 10.6 µM). Besides, the outcome in [8] was inactive.
Take `Cc1c2c(cc3c1C(=O)CC(C)(C)O3)Oc1c(C=O)c(O)c(Cl)c(C)c1C(=O)O2` [MOLLICELLIN M]: the figures for the IC50 (in the assay with Plasmodium falciparum [1]; in the assay with NCI-H187; in assay [3]) were 2.9 µg/mL (≈ 6.96 µM), 0.68 µg/mL (≈ 1.63 µM) and 6.28 µg/mL (≈ 15.1 µM), respectively. The result (in [8]; in the assay with Candida albicans [10]; in the assay with KB [11]; in the assay with BC1) was inactive.
Take `Cc1c2c(c(O)c3c1C(=O)CC(C)(C)O3)OC(=O)c1c(C)c(Cl)c(O)c(C=O)c1O2` [MOLLICELLIN F]: the half-inhibitory concentration (IC50) came out at 37.9 µg/mL (≈ 87.6 µM) with KB [9]; 13.1 µg/mL (≈ 30.3 µM) with NCI-H187; 5.21 µg/mL (≈ 12 µM) in assay [3]; 5.21 µg/mL (≈ 12 µM) in assay [4]; 5.36 µg/mL (≈ 12.4 µM) in assay [5]; 4.98 µg/mL (≈ 11.5 µM) in [6]. In assay [7], the half-inhibitory concentration (IC50) is 4.4 µg/mL (≈ 10.2 µM). Besides, the outcome (in the assay with Plasmodium falciparum [12]; in assay [8]) was inactive.
`Cc1cc(O)c(C=O)c2c1C(=O)Oc1c(O)c3c(c(C)c1O2)C(=O)CC(C)(C)O3` [MOLLICELLIN N]: the IC50 was 25.9 µg/mL (≈ 65 µM) with KB [9]; 13.5 µg/mL (≈ 33.9 µM) with NCI-H187; 6.46 µg/mL (≈ 16.2 µM) in [3]; 4.34 µg/mL (≈ 10.9 µM) in assay [4]; 2.9 µg/mL (≈ 7.28 µM) in assay [5]; 3 µg/mL (≈ 7.53 µM) in assay [6]. The same molecule yielded an IC50 in assay [7] of 5.05 µg/mL (≈ 12.7 µM). Moreover, the outcome (in the assay with Plasmodium falciparum [12]; in assay [8]; with Candida albicans [10]) was inactive.
In the case of `CC(C)=CCc1c(O)cc2c(c1C)OC(=O)c1c(C)c(Cl)c(O)c(C=O)c1O2` [MOLLICELLIN J], the IC50 was determined as 4.9 µg/mL (≈ 12.2 µM) in the assay on Plasmodium falciparum [1], 29.1 µg/mL (≈ 72.2 µM) in the assay on KB [9] and 23.3 µg/mL (≈ 57.8 µM) in the assay on NCI-H187. Besides, in assay [8], the result was inactive.
In assay [13], `NNC(=O)c1ccncc1` [ISONIAZID] returned a minimum inhibitory concentration (MIC) of 0.05 µg/mL (≈ 0.365 µM).
Still for that read-out and setting: for `NC[C@H]1O[C@H](O[C@H]2[C@H](O)[C@@H](O[C@H]3O[C@H](CO)[C@@H](O)[C@H](N)[C@H]3O)[C@H](N)C[C@@H]2N)[C@H](O)[C@@H](O)[C@@H]1O.O=S(=O)(O)O` [KANAMYCIN SULFATE] the value was 2.5 µg/mL.
`C[C@@H]1[C@H](O)[C@@H](C)/C=C/C=C/C=C/C=C/C=C/C=C/C=C/[C@H](O[C@@H]2O[C@H](C)[C@@H](O)[C@H](N)[C@@H]2O)C[C@@H]2O[C@](O)(C[C@@H](O)C[C@@H](O)[C@H](O)CC[C@@H](O)C[C@@H](O)CC(=O)O[C@H]1C)C[C@H](O)[C@H]2C(=O)O` [AMPHOTERICIN B]: the IC50 with Candida albicans [2] turned out to be 0.034 µg/mL (≈ 0.0368 µM).
With `Cc1c2ccncc2c(C)c2c1[nH]c1ccccc12` [ELLIPTECINE], the IC50 in [14] was found to be 0.26 µg/mL (≈ 1.06 µM); in assay [3], 7.11 µg/mL (≈ 28.9 µM); in [4] it was 1.21 µg/mL (≈ 4.91 µM); in assay [5], 2.02 µg/mL (≈ 8.2 µM); in [6], 0.3 µg/mL (≈ 1.22 µM); in [7] it was 0.21 µg/mL (≈ 0.853 µM).
With `CC(C)=CC(=O)c1c(O)cc2c(c1C)OC(=O)c1c(C)cc(O)c(C=O)c1O2` [MOLLICELLINE K], the half-maximal inhibitory concentration (IC50) was determined as 1.2 µg/mL (≈ 3.14 µM) in the assay with Plasmodium falciparum [1]; 1.2 µg/mL (≈ 3.14 µM) in the assay with Candida albicans [2]; 1.9 µg/mL (≈ 4.97 µM) with KB [9]; 6.8 µg/mL (≈ 17.8 µM) in assay [14]; 0.35 µg/mL (≈ 0.915 µM) in the assay on NCI-H187; 4.46 µg/mL (≈ 11.7 µM) in assay [3]. Besides, the half-maximal inhibitory concentration (IC50) in [4] was 13.9 µg/mL (≈ 36.5 µM); in assay [5], 6.65 µg/mL (≈ 17.4 µM); in assay [7], 4.92 µg/mL (≈ 12.9 µM). Moreover, 12.5 µg/mL (≈ 32.7 µM) was the least that counted as inhibitory in [13] (MIC).
Regarding `C[C@@H]1CC[C@H]2[C@@H](C)C(=O)O[C@@H]3O[C@@]4(C)CC[C@@H]1[C@]32OO4` [ARTEMISININ], in the assay with Plasmodium falciparum [1], the half-inhibitory concentration (IC50) is 0.001 µg/mL (≈ 0.00354 µM).
`COc1c(O)c2c(c(C)c1C(=O)C=C(C)C)Oc1c(C=O)c(O)cc(C)c1C(=O)O2` [MOLLICELLIN C]: the half-maximal inhibitory concentration (IC50) in the assay with Plasmodium falciparum [1] was determined as 9.1 µg/mL (≈ 22.1 µM); in the assay on Candida albicans [2], 49.9 µg/mL (≈ 121 µM); in the assay with KB [9], 46.3 µg/mL (≈ 112 µM); with NCI-H187, 3.1 µg/mL (≈ 7.52 µM); in assay [3], 5.12 µg/mL (≈ 12.4 µM); in assay [4], 2.51 µg/mL (≈ 6.09 µM). The IC50 in assay [5] came to 4.18 µg/mL (≈ 10.1 µM); in [6] it was 3.2 µg/mL (≈ 7.76 µM); in [7], 3.35 µg/mL (≈ 8.12 µM). Moreover, the result (in assay [8]; in the assay with BC1) was inactive.
`Cc1cc(O)c(C=O)c2c1C(=O)Oc1c(cc3c(c1C)C(=O)CC(C)(C)O3)O2` [MOLLICELLIN B]: the IC50 in the assay on Plasmodium falciparum [1] is 4.7 µg/mL (≈ 12.3 µM); in the assay with KB [9], 37.1 µg/mL (≈ 97 µM); with NCI-H187 it was 14.7 µg/mL (≈ 38.4 µM); in [3], 4.63 µg/mL (≈ 12.1 µM); in assay [4], 11.7 µg/mL (≈ 30.5 µM); in assay [5] it was 15.7 µg/mL (≈ 41 µM). Further, the values for the IC50 in [6] and in [7] were 6.94 µg/mL (≈ 18.2 µM) and 4.5 µg/mL (≈ 11.8 µM), respectively. The outcome (in assay [8]; with Candida albicans [10]) was inactive.

By IC50 is commonly meant the concentration that inhibits the measured activity by half. Usually MIC stands for the lowest concentration that inhibits growth of the organism.
